Reference: ChEMBL document CHEMBL4334452, “Monosaccharide Analogues of Anticancer Peptide R-Lycosin-I: Role of Monosaccharide Conjugation in Complexation and the Potential of Lung Cancer Targeting and Therapy” (J Med Chem, 2019)
Activity calls are given as the source filed them. No cut-off for these calls is given here. *1 amine or outer side, *2 acyl side, *3 side chain or, on linkers, in order; H or OH if unused. Where a SMILES comes first, the peptide text is derived from it. The star is where a group is joined. NH(CH2)3O(βDGlc) = OC[C@H]1O[C@@H](OCCCN*)[C@H](O)[C@@H](O)[C@@H]1O; Glutaryl = O=C(CCCC(=O)[*:2])[*:1]

Columns and labels:
[1] = Drug uptake in heart of Balb/c nu/nu mouse xenografted with human A549 cells expressing luciferase gene at 9 mg/kg, ip measured after 6 hrs by fluorescence assay; type: ADME, organism-based; conditions: in vivo
[2] = tested on: A549; assay: Induction of morphological changes in 3D spheroids of human A549 cells assessed as cell shrinkage at 30 uM treated every 2 days for 6 days measured every 3 days during compound dosing by microscopic analysis; type: functional, cell-based
Method in brief: (§1)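 A549 3D spheroids, one per well, in 10% medium with peptide at 30 µM final. Dosed at day 0, then re-added at days 2 and 4, for 6 days total. Spheroids washed thrice, then imaged and sized at days 0, 3 and 6. Viability read by CCK-8.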

[3] = tested on: A549; assay: Induction of apoptosis in human A549 cells assessed as appearance of surface bubbling at 15 uM measured after 24 hrs by scanning electron microscopic analysis; type: functional, cell-based
[4] = tested on: A549; assay: Induction of apoptosis in human A549 cells assessed as late apoptotic cells at 8 uM measured after 4 hrs by Annexin V-FITC/propidium iodide staining-based flow cytometry (reference value: 3.61%); type: functional
Method in brief: (§2)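 A549 cells grown 24 h, trypsinized, then resuspended in medium with 8 µM peptide for 4 h at 37 °C. Cells washed with cold PBS, stained with Annexin V-FITC/PI, and analysed by flow cytometry.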

[5] = tested on: A549; assay: Induction of apoptosis in human A549 cells assessed as appearance of apoptotic bodies at 15 uM measured after 24 hrs by scanning electron microscopic analysis; type: functional, cell-based
[6] = tested on: A549; assay: Induction of morphological changes in human A549 cells assessed as cell shrinkage at 15 uM measured after 24 hrs by scanning electron microscopic analysis; type: functional, cell-based
[7] = Drug uptake in spleen of Balb/c nu/nu mouse xenografted with human A549 cells expressing luciferase gene at 9 mg/kg, ip measured after 6 hrs by fluorescence assay; type: ADME, organism-based; conditions: in vivo
[8] = molecular target: T1, Solute carrier family 2, facilitated glucose transporter member 1 (Homo sapiens) (UniProt P11166); assay: Binding affinity to GLUT1 in human A549 cells harboring luciferase gene assessed as cytotoxicity by measuring reduction in cell viability after 24 hrs by CCK8 assay; type: cell-based
T1 sequence (whole entry): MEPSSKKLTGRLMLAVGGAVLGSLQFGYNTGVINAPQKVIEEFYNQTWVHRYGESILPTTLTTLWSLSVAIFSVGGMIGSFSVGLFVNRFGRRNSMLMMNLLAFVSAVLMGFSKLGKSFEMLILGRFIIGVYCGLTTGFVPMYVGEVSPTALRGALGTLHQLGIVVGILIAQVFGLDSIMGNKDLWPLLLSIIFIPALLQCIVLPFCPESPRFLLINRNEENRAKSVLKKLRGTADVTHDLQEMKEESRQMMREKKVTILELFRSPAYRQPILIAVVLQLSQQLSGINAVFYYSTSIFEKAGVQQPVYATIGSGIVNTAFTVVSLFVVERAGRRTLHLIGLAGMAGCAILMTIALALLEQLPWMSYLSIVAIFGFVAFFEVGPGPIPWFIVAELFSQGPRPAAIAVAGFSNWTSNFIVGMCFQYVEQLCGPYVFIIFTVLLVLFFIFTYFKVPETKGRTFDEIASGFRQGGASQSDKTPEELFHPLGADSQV

[9] = tested on: HEK-293T; assay: Cytotoxicity against HEK293T cells assessed as reduction in cell viability measured after 24 hrs by CCK8 assay; type: cell-based, Homo sapiens; conditions: Homo sapiens, HEK-293T
Method in brief: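 Cells (A549, H460, H1437, PC-3, HGC-27, MDA-MB-231, HEK-293T, L-02) seeded at about 2×10^3/well and grown overnight. Treated 24 h with a peptide concentration series in serum-free medium. Viability by CCK-8; IC50 taken as 50% inhibition versus untreated cells. Average of three experiments, each in triplicate.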

[10] = tested on: A549; assay: Induction of morphological changes in 3D spheroids of human A549 cells assessed as reduction in spheroid volume at 30 uM treated every 2 days for 6 days measured every 3 days during compound dosing by microscopic analysis; type: functional, cell-based; method in brief: as §1
[11] = Toxicity in Balb/c nu/nu mouse xenografted with human A549 cells expressing luciferase gene assessed as change in body weight at 9 mg/kg, ip administered every 2 days for seven times measured on day 14; type: organism-based; conditions: in vivo, 48 h
Method in brief: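 Male BALB/c nu/nu mice, 4–6 weeks old, carrying subcutaneous A549-luciferase tumours (right back, cells in sterile PBS), dosed at a tumour size of 100–200 mm³; five per group, PBS controls. Two regimens: 9 mg/kg i.p. (200 µL) every other day ×7, ended day 14; or 3 mg/kg intratumoral (100 µL) every 3 days ×4, ended day 12. Body weight was monitored throughout.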

[12] = tested on: A549; assay: Induction of morphological changes in 3D spheroids of human A549 cells assessed as disruption of cell morphology at 30 uM treated every 2 days for 6 days measured every 3 days during compound dosing by microscopic analysis; type: functional, cell-based; method in brief: as §1
[13] = tested on: A549; assay: Induction of morphological changes in 3D spheroids of human A549 cells assessed as dissociation of 3D structure at 30 uM treated every 2 days for 6 days measured every 3 days during compound dosing by microscopic analysis; type: functional, cell-based; method in brief: as §1
[14] = tested on: A549; assay: Induction of mitochondrial membrane potential loss in human A549 cells at 15 uM measured after 24 hrs by JC1 staining based fluorescence microscopic analysis; type: functional, cell-based
Method in brief: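 A549 cells exposed to 15 µM peptide for 24 h, then stained with JC-1 kit. Monomer and aggregate emissions viewed by fluorescence microscopy; depolarization read as a rise in the green/red ratio, n=3.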

[15] = tested on: A549; assay: Induction of apoptosis in human A549 cells assessed as necrotic cells at 8 uM measured after 4 hrs by Annexin V-FITC/propidium iodide staining-based flow cytometry (reference value: 0.51%); type: functional; method in brief: as §2
[16] = tested on: A549; assay: Induction of apoptosis in human A549 cells assessed as increase in caspase-3 activity at 15 uM measured after 24 hrs by Ac-DEVD-pNA substrate based assay relative to control; type: functional
Method in brief: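 A549 cells treated 24 h with 15 µM peptide, or medium as control. Cells lysed, and supernatant incubated with Ac-DEVD-pNA (2 mM). Absorbance read at 405 nm; activity ratio expressed against blank control, n=3.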

[17] = Drug uptake in liver of Balb/c nu/nu mouse xenografted with human A549 cells expressing luciferase gene at 9 mg/kg, ip measured after 6 hrs by fluorescence assay; type: ADME, organism-based; conditions: in vivo
[18] = tested on: A549; assay: Antitumor activity against human A549 cells expressing luciferase gene xenografted in Balb/c nu/nu mouse assessed as tumor growth inhibition at 9 mg/kg, ip administered every 2 days for seven times measured on day 14 by bioluminescent imaging analysis; type: functional, organism-based
Method in brief: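 Male BALB/c nu/nu mice, 4-6 weeks old, carrying subcutaneous A549-luciferase xenografts in the right back. Dosing started when tumors reached 100-200 mm³ (day 0), five per group. Peptide was given at 9 mg/kg i.p. in 200 µL every other day for 7 doses; PBS served as control. Bioluminescent imaging on day 14; tumor size and body weight tracked. Tumors fixed in paraformaldehyde, paraffin-sectioned, TUNEL-stained.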

| Drug uptake [1] | Drug uptake [7] | Drug uptake [17] | SMILES | Activity [2] | Activity [3] | Activity [4] [%] | Activity [5] | Activity [6] | Activity [8] | IC50 [9] [µM] | Activity [10] | Activity [11] | Activity [12] | Activity [13] | Activity [14] | Activity [15] [%] | fold change (FC) [16] | TGI [18] |
| --- | --- | --- | --- | --- | --- | --- | --- | --- | --- | --- | --- | --- | --- | --- | --- | --- | --- | --- |
| Active | Active | Active | CC[C@H](C)[C@H](NC(=O)[C@H](Cc1ccccc1)NC(=O)[C@H](CCCNC(=N)N)NC(=O)[C@H](C)NC(=O)[C@@H](NC(=O)[C@H](CO)NC(=O)[C@H](CCCNC(=N)N)NC(=O)[C@H](CCSC)NC(=O)[C@H](C)NC(=O)[C@H](CCCNC(=N)N)NC(=O)[C@H](Cc1ccccc1)NC(=O)[C@H](Cc1c[nH]c2ccccc12)NC(=O)CNC(=O)[C@H](CCCNC(=N)N)NC(=O)CCCC(=O)NCCCO[C@@H]1O[C@H](CO)[C@@H](O)[C@H](O)[C@H]1O)[C@@H](C)CC)C(=O)N[C@@H](C)C(=O)N[C@@H](CCCNC(=N)N)C(=O)N[C@@H](CCC(=O)O)C(=O)N[C@@H](CCCNC(=N)N)C(=O)N[C@@H](CC(C)C)C(=O)N[C@@H](CCCNC(=N)N)C(=O)N[C@@H](CCC(=O)O)C(=O)N[C@@H](Cc1cnc[nH]1)C(=O)N[C@@H](CC(C)C)C(=O)O ({NH(CH2)3O(βDGlc)-Glutaryl}-RGWFRAMRSIARFIARERLREHL-OH) | Active | Active | 38.49 | Active | Active | Active | 37.4 | Active | Non-Toxic | Active | Active | Active | 0.57 | 1.5 | Active |
| Active | Active | Active | CC[C@H](C)[C@H](NC(=O)[C@H](Cc1ccccc1)NC(=O)[C@H](CCCNC(=N)N)NC(=O)[C@H](C)NC(=O)[C@@H](NC(=O)[C@H](CO)NC(=O)[C@H](CCCNC(=N)N)NC(=O)[C@H](CCSC)NC(=O)[C@H](C)NC(=O)[C@H](CCCNC(=N)N)NC(=O)[C@H](Cc1ccccc1)NC(=O)[C@H](Cc1c[nH]c2ccccc12)NC(=O)CNC(=O)[C@@H](N)CCCNC(=N)N)[C@@H](C)CC)C(=O)N[C@@H](C)C(=O)N[C@@H](CCCNC(=N)N)C(=O)N[C@@H](CCC(=O)O)C(=O)N[C@@H](CCCNC(=N)N)C(=O)N[C@@H](CC(C)C)C(=O)N[C@@H](CCCNC(=N)N)C(=O)N[C@@H](CCC(=O)O)C(=O)N[C@@H](Cc1cnc[nH]1)C(=O)N[C@@H](CC(C)C)C(=O)O (H-RGWFRAMRSIARFIARERLREHL-OH) | Active | Active | 9.87 | Active | Active | Active | 25.8 | Active | Non-Toxic | Active | Active | Active | 0.75 | 1.5 | Active |
